In ChEMBL document CHEMBL3399918, “In vitro radical scavenging and cytotoxic activities of novel hybrid selenocarbamates” (Bioorg Med Chem, 2015):

What was measured:
MCF7 = assay: Cytotoxicity against human MCF7 cells after 72 hrs by MTT assay; type: functional; conditions: MCF7, 72 h; for CC50: read-out: LC50 (the source's name)
Procedure, shortened: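 MCF-7 cells grown in EMEM with 10% foetal calf serum, 2 mM L-glutamine, 100 units/mL penicillin, 100 µg/mL streptomycin. Exposed to five concentrations between 0.01 and 100 μM for 72 h, 37 °C, humidified 5% CO2; MTT read-out. GI50, TGI, LC50 relative to untreated controls; ≥3 independent experiments in quadruplicate.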

HT-29 = assay: Cytotoxicity against human HT-29 cells after 72 hrs by MTT assay; type: functional; conditions: HT-29, 72 h
Procedure, shortened: (§1)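 CCRF-CEM, HT-29, PC-3 and HTB-54 cells grown in RPMI 1640 with 10% foetal calf serum, 2 mM L-glutamine, penicillin/streptomycin, 10 mM HEPES (pH 7.4). Five concentrations, 0.01–100 μM, 72 h at 37 °C, 5% CO2; MTT read-out. GI50, TGI and LC50 versus untreated controls; at least 3 independent experiments in quadruplicate.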

CCRF-CEM = assay: Cytotoxicity against human CCRF-CEM cells after 72 hrs by MTT assay; type: functional; procedure, shortened: as §1
[1] = Cytotoxicity against human PC3 cells after 72 hrs by MTT assay; type: functional; conditions: PC-3, 72 h; procedure, shortened: as §1
[2] = Cytotoxicity against human HTB-54 cells after 72 hrs by MTT assay; type: functional; conditions: HTB-54, 72 h; for CC50: read-out: LC50 (the source's name); procedure, shortened: as §1
[3] = Cytotoxicity against human 184B5 cells after 72 hrs by MTT assay; type: cell-based; conditions: for GI50 at 72 h: 184B5 cells; for LC50 / TGI: 184b5, 72 h
Procedure, shortened: (§2)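 Non-malignant lines: 184B5 (normal breast) in Hams F-12/DMEM (50:50) with published supplements; BEAS-2B (bronchial epithelium) in Hams F-12/DMEM (50:50) with 10% foetal calf serum, 2 mM L-glutamine, penicillin/streptomycin. Compounds at five concentrations, 0.01–100 μM, 72 h, 37 °C, 5% CO2; MTT read-out. GI50, TGI, LC50 relative to untreated controls; ≥3 independent experiments in quadruplicate.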

[4] = Cytotoxicity against human BEAS2B cells after 72 hrs by MTT assay; type: cell-based, BEAS-2B; conditions: for GI50 at 72 h: BEAS2B cells; for LC50 / TGI: beas-2b, 72 h; procedure, shortened: as §2

Structure (SMILES)	GI50 (MCF7) [µM]	TGI (MCF7) [µM]	CC50 (MCF7) [µM]	GI50 (HT-29) [µM]	LC50 (HT-29) [µM]	TGI (HT-29) [µM]	GI50 (CCRF-CEM) [µM]	LC50 (CCRF-CEM) [µM]	TGI (CCRF-CEM) [µM]	GI50 [1] [µM]	LC50 (concentration causing 50% net cell kill) [1] [µM]	TGI [1] [µM]	GI50 [2] [µM]	TGI [2] [µM]	CC50 [2] [µM]	GI50 at 72 h [3] [µM]	LC50 [3] [µM]	TGI [3] [µM]	GI50 at 72 h [4] [µM]	LC50 [4] [µM]	other results
O=C(Nc1ccc([Se][Se]c2ccc(NC(=O)OCc3ccc([N+](=O)[O-])cc3)cc2)cc1)OCc1ccc([N+](=O)[O-])cc1	20.6	52.8	85	16.7	75.9	46.3	8.6	68.1	36.5	6.4	69.2	27.1	31.8	55.6	79.4	6	56.5	13.8	6.3	61.6	TGI [4]: 22.5 µM
C=CCOC(=O)Nc1ccc([Se]C#N)cc1	15	43.1	71.2	24.5	72.8	48.6	9.2	68.6	38.1	17.6	71.8	44.7	27	50.1	73.3	5	53.8	9.8	21.4	73.5	TGI [4]: 47.4 µM
O=C(Nc1ccc([Se][Se]c2ccc(NC(=O)Oc3ccc(Cl)cc3)cc2)cc1)Oc1ccc(Cl)cc1	12.4	46	79.6	9.9	76.9	43.4	10.8	76	43.4	1	82.6	28.1	28.6	60.8	93	2.5	52.6	8.9	0.1	64.7	TGI [4]: 26.6 µM
Cc1ccc(OC(=O)Nc2ccc([Se]C#N)cc2)cc1	9.9	39.9	69.8	8.8	68.7	38.8	17.4	72	44.7	7.6	65.1	32.3	17.3	44.2	71.1	4.4	46.9	8.7	5.6	58.3	TGI [4]: 15.3 µM
O=C(Nc1ccc([Se][Se]c2ccc(NC(=O)Oc3ccc(F)cc3)cc2)cc1)Oc1ccc(F)cc1	8	33.7	64.3	18.5	85.3	51.9	8.7	68.8	37.6	4.9	64.5	31.3	26.7	51.8	77	3.7	47.8	8.6	0.7	61.8	TGI [4]: 23.5 µM
COc1cc([C@@H]2c3cc4c(cc3[C@@H](O[C@@H]3O[C@@H]5CO[C@@H](C)O[C@H]5[C@H](O)[C@H]3O)[C@H]3COC(=O)[C@H]23)OCO4)cc(OC)c1O [ETOPOSIDE]	19.9	> 100	> 100	31.6	–	> 100	1.6	–	50.5	0.6	–	4	–	–	–	–	–	–	–	–	–
